From ChEMBL document CHEMBL1828624, “Synthesis and antioxidant activity of oxazolyl/thiazolylsulfonylmethyl pyrazoles and isoxazoles” (Eur J Med Chem, 2011)
Values after ≈ are worked out from the molar mass of the structure shown. Active and inactive are the calls of the source. The rule behind the calls is not given here.

Tests used:
Format in all cases: functional
[1] = test system: Radical scavenging activity; assay: Antioxidant activity assessed as DPPH free radical scavenging activity at 50 ug/ml after 30 mins by spectrophotometric analysis relative to control
Method in brief: (§1)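 Compounds in methanol at […] were mixed with 0.004% (w/v) methanolic DPPH. After 30 min at room temperature, absorbance was read at 517 nm against a blank. Percent inhibition was calculated from control (all reagents minus compound) and sample absorbances. Run in triplicate.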

[2] = test system: Radical scavenging activity; assay: Antioxidant activity assessed as DPPH free radical scavenging activity at 75 ug/ml after 30 mins by spectrophotometric analysis relative to control; method in brief: as §1
[3] = test system: Radical scavenging activity; assay: Antioxidant activity assessed as DPPH free radical scavenging activity at 100 ug/ml after 30 mins by spectrophotometric analysis relative to control; method in brief: as §1
[4] = test system: Radical scavenging activity; assay: Antioxidant activity assessed as DPPH free radical scavenging activity after 30 mins by spectrophotometric analysis; method in brief: as §1
[5] = Antioxidant activity assessed as nitric oxide scavenging activity at 50 ug/ml after 150 mins by Griess method relative to control
Method in brief: (§2)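 NO was generated from sodium nitroprusside (10 mM) in phosphate buffer saline (0.2 M, pH 7.4). Compounds were added at […] and incubated 150 min at 25 °C. Percent scavenging was calculated from control (all reagents minus compound) and sample absorbances. Run in triplicate.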

[6] = Antioxidant activity assessed as nitric oxide scavenging activity at 75 ug/ml after 150 mins by Griess method relative to control; method in brief: as §2
[7] = Antioxidant activity assessed as nitric oxide scavenging activity at 100 ug/ml after 150 mins by Griess method relative to control; method in brief: as §2
[8] = Antioxidant activity assessed as hydrogen peroxide scavenging activity at 50 ug/ml relative to control
[9] = Antioxidant activity assessed as hydrogen peroxide scavenging activity at 75 ug/ml relative to control
[10] = Antioxidant activity assessed as hydrogen peroxide scavenging activity at 100 ug/ml relative to control

| SMILES | IC50 [4] | inhibition [1] | inhibition [2] | inhibition [3] | Activity [5] | Activity [6] | Activity [7] | Activity [8] | Activity [9] | Activity [10] |
| --- | --- | --- | --- | --- | --- | --- | --- | --- | --- | --- |
| O=S(=O)(CC1=NCCS1)c1n[nH]cc1-c1ccc(Cl)cc1 | Not Active | inactive | inactive | inactive | inactive | inactive | inactive | inactive | inactive | inactive |
| O=S(=O)(CC1=NCCO1)C1=NNCC1c1ccccc1 (stereo not given) | Not Active | inactive | inactive | inactive | inactive | inactive | inactive | inactive | inactive | inactive |
| Cc1ccc(C2CNN=C2S(=O)(=O)CC2=NCCS2)cc1 (stereo not given) | 103.73 µg/mL (≈ 321 µM) | 40.9% | 44% | 48.2% | 43.1% | 48.6% | 52.1% | 39.8% | 42.2% | 45% |
| Cc1ccc(-c2c[nH]nc2S(=O)(=O)CC2=NCCS2)cc1 | Not Active | inactive | inactive | inactive | inactive | inactive | inactive | inactive | inactive | inactive |
| O=S(=O)(CC1=NCCS1)c1n[nH]cc1-c1ccccc1 | Not Active | inactive | inactive | inactive | inactive | inactive | inactive | inactive | inactive | inactive |
| O=S(=O)(CC1=NCCS1)C1C(c2ccc(Cl)cc2)=NN(c2ccccc2)C1c1ccc(Cl)cc1 (stereo not given) | Not Active | inactive | inactive | inactive | inactive | inactive | inactive | inactive | inactive | inactive |
| O=S(=O)(CC1=NCCS1)c1c(-c2ccccc2)noc1-c1ccccc1 | Not Active | inactive | inactive | inactive | inactive | inactive | inactive | inactive | inactive | inactive |
| O=S(=O)(CC1=NCCS1)C1C(c2ccccc2)=NN(c2ccccc2)C1c1ccccc1 (stereo not given) | Not Active | inactive | inactive | inactive | inactive | inactive | inactive | inactive | inactive | inactive |
| O=S(=O)(CC1=NCCO1)c1c(-c2ccccc2)nn(-c2ccccc2)c1-c1ccccc1 | 82.48 µg/mL (≈ 186 µM) | 51.9% | 56.6% | 60.6% | 54.5% | 59% | 63.5% | 55.6% | 57.2% | 59.1% |

The next lines start with results.

| IC50 [4] | SMILES | inhibition [1] | inhibition [2] | inhibition [3] | Activity [5] | Activity [6] | Activity [7] | Activity [8] | Activity [9] | Activity [10] |
| --- | --- | --- | --- | --- | --- | --- | --- | --- | --- | --- |
| Not Active | COc1ccc(-c2noc(-c3ccc(C)cc3)c2S(=O)(=O)CC2=NCCS2)cc1 | inactive | inactive | inactive | inactive | inactive | inactive | inactive | inactive | inactive |
| 86.31 µg/mL (≈ 233 µM) | O=S(=O)(CC1=NCCO1)C1C(c2ccccc2)=NOC1c1ccccc1 (stereo not given) | 49.4% | 55.2% | 57.9% | 53.9% | 57.2% | 62.8% | 51.7% | 53.3% | 56.6% |
| Not Active | O=S(=O)(CC1=NCCO1)C1C(c2ccc(Cl)cc2)=NOC1c1ccc(Cl)cc1 (stereo not given) | inactive | inactive | inactive | inactive | inactive | inactive | inactive | inactive | inactive |
| 69.47 µg/mL (≈ 189 µM) | O=S(=O)(CC1=NCCO1)c1c(-c2ccccc2)noc1-c1ccccc1 | 61.6% | 65.8% | 72% | 56.7% | 57.3% | 62.1% | 57.2% | 58.1% | 60.1% |
| 86.25 µg/mL (≈ 194 µM) | O=S(=O)(CC1=NCCO1)C1C(c2ccccc2)=NN(c2ccccc2)C1c1ccccc1 (stereo not given) | 48.2% | 53.4% | 58% | 46.7% | 51.4% | 57.9% | 44.4% | 45.5% | 48.1% |
| Not Active | O=S(=O)(CC1=NCCO1)C1=NNCC1c1ccc(Cl)cc1 (stereo not given) | inactive | inactive | inactive | inactive | inactive | inactive | inactive | inactive | inactive |
| 72.51 µg/mL (≈ 237 µM) | Cc1ccc(-c2c[nH]nc2S(=O)(=O)CC2=NCCO2)cc1 | 59.8% | 63.7% | 69% | 59.4% | 63.5% | 65.2% | 60.7% | 62% | 65.5% |
| 75.16 µg/mL (≈ 181 µM) | COc1ccc(C2=NOC(c3ccc(C)cc3)C2S(=O)(=O)CC2=NCCO2)cc1 (stereo not given) | 58.1% | 63.3% | 66.5% | 61.9% | 65.9% | 71.2% | 65.9% | 66.6% | 70.9% |
| 62.76 µg/mL (≈ 152 µM) | COc1ccc(-c2noc(-c3ccc(C)cc3)c2S(=O)(=O)CC2=NCCO2)cc1 | 72.9% | 75.8% | 79.7% | 68.8% | 73% | 76.2% | 70% | 72% | 77.1% |
| Not Active | O=S(=O)(CC1=NCCS1)C1C(c2ccc(Cl)cc2)=NOC1c1ccc(Cl)cc1 (stereo not given) | inactive | inactive | inactive | inactive | inactive | inactive | inactive | inactive | inactive |
